Values after ≈ are worked out from the molar mass of the structure shown.
Columns and labels:
Bacillus anthracis [1] = assay: Antibacterial activity against Bacillus anthracis RITCC 1036 at 100 ul after overnight incubation by agar well diffusion method; format: functional
Pseudomonas aeruginosa [2] = assay: Antibacterial activity against Pseudomonas aeruginosa RITCC 1547 at 100 ul after overnight incubation by agar well diffusion method; format: functional
In short: (§1)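 Agar well diffusion. Inoculum came from a 12 h, 37 °C enrichment culture in 1 ml Mueller–Hinton broth and was spread on Mueller–Hinton agar. Wells cut with a 6 mm cork borer and filled with 100 µL of compound solution; methanol blank. Incubated overnight at 37 °C, then inhibition zone diameter measured. Triplicate, averaged.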

Staphylococcus aureus [3] = assay: Antibacterial activity against Staphylococcus aureus RITCC 1885 at 100 ul after overnight incubation by agar well diffusion method; format: functional; in short: as §1
Klebsiella pneumoniae [4] = assay: Antibacterial activity against Klebsiella pneumoniae RITCC 1249 after 24 hrs by macrodilution broth susceptibility assay; format: functional; conditions: RITCC 1249, 24 h
In short: (§2)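 Macro-dilution broth series of 12 tubes, each holding 1 ml Mueller–Hinton broth. Tube one received 1 ml of 100 mg/ml test solution, then serial dilution down the series. Added 1 ml bacterial suspension matched to 0.5 McFarland (1.5 ×10⁸ cfu/ml). Incubated 37 °C for 24 h. MIC taken as the last tube without turbidity.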

Klebsiella pneumoniae [5] = assay: Antibacterial activity against Klebsiella pneumoniae RITCC 1249 at 100 ul after overnight incubation by agar well diffusion method; format: functional; in short: as §1
Streptococcus pyogenes [6] = assay: Antibacterial activity against Streptococcus pyogenes RITCC 1940 after 24 hrs by macrodilution broth susceptibility assay; format: functional; conditions: RITCC 1940, 24 h; in short: as §2
Bacillus anthracis [7] = assay: Antibacterial activity against Bacillus anthracis RITCC 1036 after 24 hrs by macrodilution broth susceptibility assay; format: functional; conditions: RITCC 1036, 24 h
Streptococcus agalactiae [8] = assay: Antibacterial activity against Streptococcus agalactiae RITCC 1913 after 24 hrs by macrodilution broth susceptibility assay; format: functional; conditions: RITCC 1913, 24 h; in short: as §2
Staphylococcus aureus [9] = assay: Antibacterial activity against Staphylococcus aureus RITCC 1885 after 24 hrs by macrodilution broth susceptibility assay; format: functional; conditions: RITCC 1885, 24 h; in short: as §2
Streptococcus pyogenes [10] = assay: Antibacterial activity against Streptococcus pyogenes RITCC 1940 at 100 ul after overnight incubation by agar well diffusion method; format: functional; in short: as §1
Pseudomonas aeruginosa [11] = assay: Antibacterial activity against Pseudomonas aeruginosa RITCC 1547 after 24 hrs by macrodilution broth susceptibility assay; format: functional; conditions: RITCC 1547, 24 h; in short: as §2
Streptococcus agalactiae [12] = assay: Antibacterial activity against Streptococcus agalactiae RITCC 1913 at 100 ul after overnight incubation by agar well diffusion method; format: functional; in short: as §1
Klebsiella pneumoniae [13] = assay: Antibacterial activity against Klebsiella pneumoniae RITCC 1249 at 10 ug after overnight incubation by agar well diffusion method; format: functional, organism-based
In short: (§3)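 Bacteria were enriched in 1 ml Mueller–Hinton broth at 37 °C for 12 h, then cultured on Mueller–Hinton agar. Wells were cut with a 6 mm cork borer and filled with test solution, with gentamicine as the standard antibiotic. Plates were incubated overnight at 37 °C and inhibition-zone diameters were measured. Values are the average of triplicates. A methanol-only blank was included.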

Bacillus anthracis [14] = assay: Antibacterial activity against Bacillus anthracis RITCC 1036 at 10 ug after overnight incubation by agar well diffusion method; format: functional, organism-based
Streptococcus pyogenes [15] = assay: Antibacterial activity against Streptococcus pyogenes RITCC 1940 at 10 ug after overnight incubation by agar well diffusion method; format: functional, organism-based; in short: as §3

Row | Compound | inhibition zone (IZ) (Bacillus anthracis [1]) | inhibition zone (IZ) (Pseudomonas aeruginosa [2]) | inhibition zone (IZ) (Staphylococcus aureus [3]) | MIC (Klebsiella pneumoniae [4]) | inhibition zone (IZ) (Klebsiella pneumoniae [5]) | MIC (Streptococcus pyogenes [6]) | MIC (Bacillus anthracis [7]) | MIC (Streptococcus agalactiae [8]) | MIC (Staphylococcus aureus [9]) | inhibition zone (IZ) (Streptococcus pyogenes [10]) | MIC (Pseudomonas aeruginosa [11]) | inhibition zone (IZ) (Streptococcus agalactiae [12]) | inhibition zone (IZ) (Klebsiella pneumoniae [13]) | inhibition zone (IZ) (Bacillus anthracis [14]) | inhibition zone (IZ) (Streptococcus pyogenes [15])
1 | O=[N+]([O-])c1ccc(O)c(/C=N/CCSCCc2ccccn2)c1 | 20 mm | 20 mm | 20 mm | 25 mg/mL (≈ 75.4 mM) | 20 mm | 6.25 mg/mL (≈ 18.9 mM) | 25 mg/mL (≈ 75.4 mM) | 12.5 mg/mL (≈ 37.7 mM) | 25 mg/mL (≈ 75.4 mM) | 40 mm | 25 mg/mL (≈ 75.4 mM) | 30 mm |  |  | 
2 | GENTAMICIN |  |  |  |  |  |  |  |  |  |  |  |  | 20 mm | 32 mm | 20 mm
3 | COc1ccc(O)c(/C=N/CCSCCc2ccccn2)c1 | 20 mm | 10 mm | 10 mm | 25 mg/mL (≈ 79 mM) | 20 mm | 6.25 mg/mL (≈ 19.8 mM) | 25 mg/mL (≈ 79 mM) | 25 mg/mL (≈ 79 mM) | 50 mg/mL (≈ 158 mM) | 40 mm | 50 mg/mL (≈ 158 mM) | 20 mm |  |  | 
4 | Oc1ccc(Br)cc1/C=N/CCSCCc1ccccn1 | 50 mm | 20 mm | 40 mm | 12.5 mg/mL (≈ 34.2 mM) | 30 mm | 6.25 mg/mL (≈ 17.1 mM) | 3.12 mg/mL (≈ 8.55 mM) | 3.12 mg/mL (≈ 8.55 mM) | 6.25 mg/mL (≈ 17.1 mM) | 40 mm | 25 mg/mL (≈ 68.4 mM) | 50 mm |  |  | 
